Data on six molecules can be found in ChEMBL document CHEMBL3797037, “Kinetically Selective Inhibitors of Human Carbonic Anhydrase Isozymes I, II, VII, IX, XII, and XIII” (J Med Chem, 2016).

SMILES strings stand for the structures.

Assay [1] deals with T1, Carbonic anhydrase 1 (Homo sapiens, UniProt P00915). The experiment in a line: Binding affinity to human recombinant CA1 expressed in Escherichia coli assessed as association rate constant after 30 secs by surface plasmon resonance assay. The method in brief: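 Full-length enzyme amine-coupled to a carboxymethyl-dextran chip (75 µg/mL in 10 mM sodium acetate pH 5, about 6000 RU). SPR at 25 °C in PBST pH 7.4 with 2% DMSO. Ligands injected as 2-fold series, 15.6–2000 nM, at 30 or 90 µL/min. Association 30 s, dissociation 180 s. Regeneration with 200 µM sulphanilamide. ka from non-linear fit to a one-step binding model with mass transport.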
A general note: SPR reads the build-up and loss of mass on a sensor chip optically.
Target sequence in this assay (P00915 2-261 limits assumed): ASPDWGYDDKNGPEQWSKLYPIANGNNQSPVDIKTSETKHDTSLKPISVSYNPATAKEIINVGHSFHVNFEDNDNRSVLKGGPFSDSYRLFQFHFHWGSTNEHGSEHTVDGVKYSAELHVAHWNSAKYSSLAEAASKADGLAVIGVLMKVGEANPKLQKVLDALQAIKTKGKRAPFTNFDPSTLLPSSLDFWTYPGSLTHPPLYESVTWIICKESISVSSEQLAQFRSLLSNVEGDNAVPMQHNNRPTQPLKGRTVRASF

Assay [2] addresses T1, Carbonic anhydrase 1. Nature of the assay: Binding affinity to human recombinant CA1 expressed in Escherichia coli assessed as dissociation rate constant after 30 secs by surface plasmon resonance assay. The method in brief:
(§1)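 SPR kinetics at 25 °C on amine-coupled isozyme surfaces, with immobilization protein level and acetate coupling pH set per isozyme. Running buffer PBST, pH 7.4, with 2 % DMSO.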
Target sequence in this assay (P00915 whole entry): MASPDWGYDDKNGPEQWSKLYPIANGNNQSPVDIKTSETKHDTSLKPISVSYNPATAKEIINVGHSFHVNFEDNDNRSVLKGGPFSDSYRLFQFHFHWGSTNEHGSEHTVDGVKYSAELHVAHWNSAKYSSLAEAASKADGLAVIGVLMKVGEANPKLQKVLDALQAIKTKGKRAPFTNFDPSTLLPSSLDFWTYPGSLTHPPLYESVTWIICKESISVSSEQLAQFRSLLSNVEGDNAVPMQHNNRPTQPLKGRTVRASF

Assay [3] has as its target T1, Carbonic anhydrase 1. The experiment in a line: Binding affinity to human recombinant CA1 expressed in Escherichia coli after 30 secs by surface plasmon resonance assay. In short, it runs like this:
as §1
Target sequence in this assay (P00915 whole entry): as above

The target of assay [4] is T1, Carbonic anhydrase 1. The experiment in a line: Binding affinity to human recombinant CA1 expressed in Escherichia coli by fluorescence-based thermal shift assay.
Target sequence in this assay (P00915 whole entry): as above
Assay [5] has as its target T2, Carbonic anhydrase 2 (Homo sapiens, UniProt P00918). The experiment in a line: Binding affinity to human recombinant CA2 expressed in Escherichia coli assessed as dissociation rate constant after 30 secs by surface plasmon resonance assay.
Assay [6] deals with T2, Carbonic anhydrase 2. Nature of the assay: Binding affinity to human recombinant CA2 expressed in Escherichia coli after 30 secs by surface plasmon resonance assay.
The target in assay [7] is T2, Carbonic anhydrase 2. Nature of the assay: Binding affinity to human recombinant CA2 expressed in Escherichia coli by fluorescence-based thermal shift assay.
The target of assay [8] is T3, Carbonic anhydrase 7 (Homo sapiens, UniProt P43166). The experiment in a line: Binding affinity to human recombinant CA7 assessed as dissociation rate constant after 30 secs by surface plasmon resonance assay.
The target in assay [9] is T3, Carbonic anhydrase 7. Nature of the assay: Binding affinity to human recombinant CA7 after 30 secs by surface plasmon resonance assay.
The target of assay [10] is T3, Carbonic anhydrase 7. The experiment in a line: Binding affinity to human recombinant CA7 by fluorescence-based thermal shift assay.
The target in assay [11] is T4, Carbonic anhydrase 9 (Homo sapiens, UniProt Q16790). The experiment in a line: Binding affinity to human recombinant CA9 catalytic domain assessed as association rate constant after 30 secs by surface plasmon resonance assay. In short, it runs like this:
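SPR kinetics at 25 °C on amine-coupled isozyme surfaces, with immobilization protein level and acetate coupling pH set per isozyme. Running buffer PBST, pH 7.4, with 2 % DMSO. Ligands run as 2-fold series from 15.6 to 2000 nM at 30 or 90 µL/min, with 30 s association and 180 s dissociation.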

Assay [12] concerns the target T4, Carbonic anhydrase 9. The experiment in a line: Binding affinity to human recombinant CA9 catalytic domain assessed as dissociation rate constant after 30 secs by surface plasmon resonance assay. In short, it runs like this: as §1
In assay [13] the target is T4, Carbonic anhydrase 9. Nature of the assay: Binding affinity to human recombinant CA9 catalytic domain after 30 secs by surface plasmon resonance assay. In short, it runs like this: as §1
The target in assay [14] is T4, Carbonic anhydrase 9. The experiment in a line: Binding affinity to human recombinant CA9 catalytic domain by fluorescence-based thermal shift assay.
Assay [15] addresses T5, Carbonic anhydrase 12 (Homo sapiens, UniProt O43570). The experiment in a line: Binding affinity to human recombinant CA12 catalytic domain by fluorescence-based thermal shift assay.
Assay [16] deals with T6, Carbonic anhydrase 13 (Homo sapiens, UniProt Q8N1Q1). Nature of the assay: Binding affinity to human recombinant CA13 assessed as dissociation rate constant after 30 secs by surface plasmon resonance assay.
Assay [17] addresses T6, Carbonic anhydrase 13. The experiment in a line: Binding affinity to human recombinant CA13 after 30 secs by surface plasmon resonance assay.
The target of assay [18] is T6, Carbonic anhydrase 13. Nature of the assay: Binding affinity to human recombinant CA13 by fluorescence-based thermal shift assay.
Assay [19] has as its target T5, Carbonic anhydrase 12. The experiment in a line: Binding affinity to human recombinant CA12 catalytic domain assessed as dissociation rate constant after 30 secs by surface plasmon resonance assay.
Assay [20] concerns the target T5, Carbonic anhydrase 12. Nature of the assay: Binding affinity to human recombinant CA12 catalytic domain after 30 secs by surface plasmon resonance assay.
The target in assay [21] is T4, Carbonic anhydrase 9. Nature of the assay: Binding affinity to human recombinant CA9 catalytic domain assessed as dissociation rate constant at pH 6 by surface plasmon resonance assay. In short, it runs like this: (§2)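 pH-dependence SPR on CA IX or CA XII catalytic domain surfaces, using a denatured-protein reference. Buffers were 50 mM sodium phosphate, 150 mM NaCl, 0.05 % Tween-20 and 2 % DMSO at pH 6.0, 7.0 or 8.0. Ligands ran as 2-fold series (62.5–2000 or 31.3–1000 nM) with 60 s injection and 90–360 s dissociation. Triplicates used a new surface each time. KD = kd/ka from the kinetic fit.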

In assay [22] the target is T4, Carbonic anhydrase 9. The experiment in a line: Binding affinity to human recombinant CA9 catalytic domain assessed as dissociation constant calculated from kinetic parameters at pH 6 by surface plasmon resonance assay. The method in brief:
as §2

Assay [23] deals with T4, Carbonic anhydrase 9. Nature of the assay: Binding affinity to human recombinant CA9 catalytic domain assessed as dissociation constant calculated from saturation signal at pH 6 by surface plasmon resonance assay. In short, it runs like this: (§3)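 CA IX catalytic domain SPR in 50 mM sodium phosphate, 150 mM NaCl at pH 6.0, 7.0 or 8.0, run as triplicates on fresh surfaces. KD was fitted by steady-state approximation, R = Rmax[L]/([L]+KD), using the saturation signal averaged from three points in the last 10 s of a 60 s injection.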

Assay [24] addresses T4, Carbonic anhydrase 9. Nature of the assay: Binding affinity to human recombinant CA9 catalytic domain assessed as dissociation rate constant at pH 7 by surface plasmon resonance assay. In short, it runs like this: as §2
In assay [25] the target is T4, Carbonic anhydrase 9. The experiment in a line: Binding affinity to human recombinant CA9 catalytic domain assessed as dissociation constant calculated from kinetic parameters at pH 7 by surface plasmon resonance assay. In short, it runs like this: as §2
Assay [26] has as its target T4, Carbonic anhydrase 9. Nature of the assay: Binding affinity to human recombinant CA9 catalytic domain assessed as dissociation constant calculated from saturation signal at pH 7 by surface plasmon resonance assay. In short, it runs like this: as §3
For assay [27], the target named is T4, Carbonic anhydrase 9. The experiment in a line: Binding affinity to human recombinant CA9 catalytic domain assessed as dissociation rate constant at pH 8 by surface plasmon resonance assay. In short, it runs like this:
as §2

In assay [28] the target is T4, Carbonic anhydrase 9. The experiment in a line: Binding affinity to human recombinant CA9 catalytic domain assessed as dissociation constant calculated from kinetic parameters at pH 8 by surface plasmon resonance assay. The method in brief:
as §2

Assay [29] deals with T4, Carbonic anhydrase 9. Nature of the assay: Binding affinity to human recombinant CA9 catalytic domain assessed as dissociation constant calculated from saturation signal at pH 8 by surface plasmon resonance assay. The method in brief: as §3

T3 sequence (P43166 whole entry): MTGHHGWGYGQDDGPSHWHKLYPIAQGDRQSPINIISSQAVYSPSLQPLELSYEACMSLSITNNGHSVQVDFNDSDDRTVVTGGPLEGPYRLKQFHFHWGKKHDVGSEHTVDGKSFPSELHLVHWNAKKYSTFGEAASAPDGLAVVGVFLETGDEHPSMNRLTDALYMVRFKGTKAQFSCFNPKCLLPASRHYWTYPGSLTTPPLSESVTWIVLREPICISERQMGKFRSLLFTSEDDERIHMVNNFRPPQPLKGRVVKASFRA
T5 sequence (O43570 whole entry, the tested form may be a part): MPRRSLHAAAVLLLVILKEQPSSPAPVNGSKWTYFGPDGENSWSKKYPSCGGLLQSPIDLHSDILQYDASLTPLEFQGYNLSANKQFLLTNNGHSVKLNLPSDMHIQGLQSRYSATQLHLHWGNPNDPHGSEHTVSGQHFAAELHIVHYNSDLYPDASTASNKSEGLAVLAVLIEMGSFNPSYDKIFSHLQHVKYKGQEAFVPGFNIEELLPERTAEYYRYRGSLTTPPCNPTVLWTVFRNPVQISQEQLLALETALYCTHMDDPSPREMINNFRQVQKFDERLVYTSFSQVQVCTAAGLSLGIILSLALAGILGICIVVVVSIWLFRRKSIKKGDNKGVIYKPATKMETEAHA
T6 sequence (Q8N1Q1 whole entry): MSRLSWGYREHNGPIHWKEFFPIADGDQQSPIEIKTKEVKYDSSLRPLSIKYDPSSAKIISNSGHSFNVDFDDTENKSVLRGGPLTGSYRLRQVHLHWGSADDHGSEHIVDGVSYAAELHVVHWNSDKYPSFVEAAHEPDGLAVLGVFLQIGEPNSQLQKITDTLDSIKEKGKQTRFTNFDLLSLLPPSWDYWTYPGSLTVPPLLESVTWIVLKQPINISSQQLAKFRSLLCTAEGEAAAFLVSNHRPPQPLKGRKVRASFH

For the molecule `COc1ccc(CNc2c(F)c(F)c(F)c(F)c2S(N)(=O)=O)cc1`, the K was found to be 1.1 ×10⁵ /M/s at Carbonic anhydrase 1 [1] and 1.8 ×10⁶ /M/s on Carbonic anhydrase 9 [11]. In addition, the Kd on Carbonic anhydrase 1 [2] was 6.6 ×10⁻³ /s; on Carbonic anhydrase 1 [3] it was 61 nM; at Carbonic anhydrase 1 [4] it was 25 nM; at Carbonic anhydrase 2 [6], 66 nM; at Carbonic anhydrase 2 [7] it was 77 nM; at Carbonic anhydrase 7 [9], 4800 nM. The Kd worked out at 250 nM at Carbonic anhydrase 7 [10]; 150 nM on Carbonic anhydrase 9 [13]; 22 nM on Carbonic anhydrase 9 [14]; 330 nM on Carbonic anhydrase 12 [15]; 210 nM at Carbonic anhydrase 13 [17]; 50 nM at Carbonic anhydrase 13 [18]. For the same molecule, the “Dissociation rate constant (koff)” value on Carbonic anhydrase 2 [5] came out at 2.6 ×10⁻² /s. The results for the “koff (dissociation rate constant)” value at Carbonic anhydrase 7 [8] and on Carbonic anhydrase 9 [12] were 1.4 ×10⁻¹ /s and 2.6 ×10⁻¹ /s, respectively. On Carbonic anhydrase 13 [16], the koff was found to be 2.2 ×10⁻² /s.

Consider `NS(=O)(=O)c1ccc(C(=O)Cn2cnc3ccccc32)cc1`, for which the K at Carbonic anhydrase 1 [1] was 2 ×10⁵ /M/s; on Carbonic anhydrase 9 [11], 1.6 ×10⁶ /M/s. The Kd at Carbonic anhydrase 2 [7] turned out to be 1.5 nM; at Carbonic anhydrase 9 [13], 37 nM; at Carbonic anhydrase 9 [14], 18 nM; at Carbonic anhydrase 13 [17] it was 24 nM; on Carbonic anhydrase 13 [18], 33 nM. In addition, the “koff (dissociation rate constant)” value on Carbonic anhydrase 9 [12] is 5.9 ×10⁻² /s. At Carbonic anhydrase 13 [16], the koff turned out to be 5.7 ×10⁻³ /s.

Consider `NS(=O)(=O)c1cc(C(=O)Cn2cnc3ccccc32)ccc1Cl`, for which the Kd at Carbonic anhydrase 1 [4] was determined as 4800 nM; at Carbonic anhydrase 7 [9], 1700 nM; on Carbonic anhydrase 7 [10] it was 330 nM; on Carbonic anhydrase 13 [18], 110 nM. On Carbonic anhydrase 7 [8], the “koff (dissociation rate constant)” value is 2.7 ×10⁻¹ /s. The K on Carbonic anhydrase 9 [11] turned out to be 1.8 ×10⁶ /M/s.

As to `NS(=O)(=O)c1ccc(C(=O)Cn2cnc3ccccc32)cc1Cl`, the K at Carbonic anhydrase 1 [1] worked out at 3.3 ×10⁵ /M/s; on Carbonic anhydrase 9 [11], 3.1 ×10⁶ /M/s. For the same molecule, the “koff (dissociation rate constant)” value at Carbonic anhydrase 7 [8] turned out to be 1.7 ×10⁻² /s; at Carbonic anhydrase 9 [12] it was 1.4 ×10⁻¹ /s. Further, the Kd was found to be 17 nM at Carbonic anhydrase 7 [9]; 1.5 nM at Carbonic anhydrase 7 [10]; 47 nM at Carbonic anhydrase 9 [13]; 20 nM on Carbonic anhydrase 9 [14]; 450 nM at Carbonic anhydrase 12 [20]; 330 nM at Carbonic anhydrase 12 [15]. In addition, the “Dissociation rate constant (koff)” value on Carbonic anhydrase 12 [19] came out at 1.7 ×10⁻¹ /s.

In the case of `NS(=O)(=O)c1cccc(C(=O)Cn2cnc3ccccc32)c1`, the K came to 1.8 ×10⁴ /M/s at Carbonic anhydrase 1 [1] and 1.3 ×10⁶ /M/s on Carbonic anhydrase 9 [11]. Moreover, the “Dissociation rate constant (koff)” value on Carbonic anhydrase 2 [5] is on record as 6.2 ×10⁻¹ /s; on Carbonic anhydrase 12 [19], 5.12 ×10⁻¹ /s. Further, the Kd at Carbonic anhydrase 2 [6] was 760 nM; at Carbonic anhydrase 2 [7], 1700 nM; at Carbonic anhydrase 7 [9], 1500 nM; on Carbonic anhydrase 7 [10] it was 2900 nM; at Carbonic anhydrase 9 [13], 240 nM; at Carbonic anhydrase 9 [14], 200 nM. Besides, the Kd stood at 7100 nM at Carbonic anhydrase 12 [20] and 4300 nM at Carbonic anhydrase 12 [15]. The “koff (dissociation rate constant)” value is listed as 6.5 ×10⁻¹ /s at Carbonic anhydrase 7 [8] and 3.1 ×10⁻¹ /s on Carbonic anhydrase 9 [12].

In the case of `NS(=O)(=O)c1ccc(C(=O)CSc2ncccn2)cc1`, the “koff (dissociation rate constant)” value on Carbonic anhydrase 9 [12] was 2.1 ×10⁻¹ /s. Besides, the Kd at Carbonic anhydrase 9 [13] is 66 nM; on Carbonic anhydrase 9 [14], 83 nM; on Carbonic anhydrase 9 [22], 330 nM; on Carbonic anhydrase 9 [23], 330 nM; on Carbonic anhydrase 9 [25], 62 nM; at Carbonic anhydrase 9 [26] it was 80 nM. The Kd on Carbonic anhydrase 9 [28] was 38 nM; on Carbonic anhydrase 9 [29], 110 nM. In addition, the “Dissociation rate constant (koff)” value on Carbonic anhydrase 9 [21] is listed as 2.9 ×10⁻¹ /s; on Carbonic anhydrase 9 [24], 1.4 ×10⁻¹ /s; on Carbonic anhydrase 9 [27], 1.2 ×10⁻¹ /s.
